The M2OR odorant receptor database
Residue numbers refer to the chain shown, from its start.

Legend:
Settings in all cases: stereoisomer not certain
[1] = system: O52E8
Outline: (§1)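 Each receptor–molecule pair is labelled responsive or non-responsive (inactive) according to whether the original authors judged the measured signal statistically different from baseline. The data were taken from the main text and supplementary material of published papers and checked for typos and inconsistencies. Assay methods differed by source, with transient luciferase assays in mammalian cell lines being common.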

[2] = system: T1, O52H1
T1 sequence (whole entry): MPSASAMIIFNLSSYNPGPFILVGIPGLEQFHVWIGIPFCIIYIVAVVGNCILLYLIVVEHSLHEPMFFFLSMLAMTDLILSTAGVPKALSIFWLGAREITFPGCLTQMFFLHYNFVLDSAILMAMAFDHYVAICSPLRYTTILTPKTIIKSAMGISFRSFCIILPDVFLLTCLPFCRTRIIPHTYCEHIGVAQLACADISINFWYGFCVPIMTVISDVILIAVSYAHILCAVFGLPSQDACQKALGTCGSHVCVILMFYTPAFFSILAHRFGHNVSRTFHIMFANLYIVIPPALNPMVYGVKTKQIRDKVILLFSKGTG
Outline: as §1

[3] = system: O51J1
Chain of O51J1 (as listed by the source): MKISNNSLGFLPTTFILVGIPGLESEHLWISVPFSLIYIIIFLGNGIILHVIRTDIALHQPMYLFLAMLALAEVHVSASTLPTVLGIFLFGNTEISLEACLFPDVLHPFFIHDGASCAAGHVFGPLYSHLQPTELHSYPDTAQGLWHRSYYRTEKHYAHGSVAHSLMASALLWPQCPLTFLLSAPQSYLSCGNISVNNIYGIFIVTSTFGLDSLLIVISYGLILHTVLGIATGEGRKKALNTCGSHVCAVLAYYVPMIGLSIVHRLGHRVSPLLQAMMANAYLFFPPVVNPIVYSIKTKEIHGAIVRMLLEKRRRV
Outline: as §1

[4] = system: T2, O51F1
T2 sequence (whole entry): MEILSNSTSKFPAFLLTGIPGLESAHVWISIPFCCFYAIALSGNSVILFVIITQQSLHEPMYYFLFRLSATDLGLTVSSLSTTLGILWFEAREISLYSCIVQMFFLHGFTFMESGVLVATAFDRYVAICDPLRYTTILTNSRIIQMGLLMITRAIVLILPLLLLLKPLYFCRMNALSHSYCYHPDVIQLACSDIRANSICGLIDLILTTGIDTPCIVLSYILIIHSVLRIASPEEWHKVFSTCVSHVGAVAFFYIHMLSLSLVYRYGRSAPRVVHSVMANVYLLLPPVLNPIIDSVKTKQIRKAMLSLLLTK
Outline: as §1

[5] = system: T3, O51F1; remark: listed apart in the source
T3 sequence (whole entry): T2 sequence (whole entry) with A13T
Outline: as §1

[6] = system: T4, O51F2 Y341S
T4 sequence (whole entry): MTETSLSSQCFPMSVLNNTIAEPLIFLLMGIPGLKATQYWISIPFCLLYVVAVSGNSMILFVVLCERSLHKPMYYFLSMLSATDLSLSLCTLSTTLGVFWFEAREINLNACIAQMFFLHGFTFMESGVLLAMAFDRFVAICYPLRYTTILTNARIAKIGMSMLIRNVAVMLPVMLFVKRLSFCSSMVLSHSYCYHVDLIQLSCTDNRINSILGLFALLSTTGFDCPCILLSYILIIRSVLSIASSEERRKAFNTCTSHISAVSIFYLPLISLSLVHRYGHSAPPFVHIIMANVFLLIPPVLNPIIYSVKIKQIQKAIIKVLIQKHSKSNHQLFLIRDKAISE
Outline: as §1

[7] = system: T5, O51G1
T5 sequence (whole entry): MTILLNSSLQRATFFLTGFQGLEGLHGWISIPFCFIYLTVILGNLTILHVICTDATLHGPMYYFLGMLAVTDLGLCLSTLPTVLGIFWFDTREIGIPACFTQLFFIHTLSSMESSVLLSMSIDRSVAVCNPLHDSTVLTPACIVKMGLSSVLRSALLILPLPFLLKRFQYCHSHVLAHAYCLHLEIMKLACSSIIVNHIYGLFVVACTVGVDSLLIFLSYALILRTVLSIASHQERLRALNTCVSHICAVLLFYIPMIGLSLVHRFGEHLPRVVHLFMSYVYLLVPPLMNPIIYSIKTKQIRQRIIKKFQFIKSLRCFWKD
Outline: as §1

[8] = system: T6, O51I1 V164L
T6 sequence (whole entry): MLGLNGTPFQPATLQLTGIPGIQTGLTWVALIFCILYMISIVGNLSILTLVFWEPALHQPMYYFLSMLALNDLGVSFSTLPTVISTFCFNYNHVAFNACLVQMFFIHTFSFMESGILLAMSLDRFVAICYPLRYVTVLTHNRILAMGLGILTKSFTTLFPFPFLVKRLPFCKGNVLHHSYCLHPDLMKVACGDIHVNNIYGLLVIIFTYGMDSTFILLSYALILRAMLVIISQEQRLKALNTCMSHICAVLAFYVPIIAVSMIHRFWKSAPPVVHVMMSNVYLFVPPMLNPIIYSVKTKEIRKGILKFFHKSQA
Outline: as §1

[9] = system: T7, O51J1 R75H I202V
T7 sequence (whole entry): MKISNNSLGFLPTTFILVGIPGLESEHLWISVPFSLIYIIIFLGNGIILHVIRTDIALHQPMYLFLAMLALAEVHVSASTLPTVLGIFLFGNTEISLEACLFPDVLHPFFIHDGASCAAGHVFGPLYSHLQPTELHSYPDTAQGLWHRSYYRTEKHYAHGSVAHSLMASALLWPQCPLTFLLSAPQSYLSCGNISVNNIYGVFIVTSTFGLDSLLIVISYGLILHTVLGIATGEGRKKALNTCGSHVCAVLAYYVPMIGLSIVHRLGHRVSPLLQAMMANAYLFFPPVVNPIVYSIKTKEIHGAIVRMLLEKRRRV
Outline: as §1

[10] = system: T8, O51L1
T8 sequence (whole entry): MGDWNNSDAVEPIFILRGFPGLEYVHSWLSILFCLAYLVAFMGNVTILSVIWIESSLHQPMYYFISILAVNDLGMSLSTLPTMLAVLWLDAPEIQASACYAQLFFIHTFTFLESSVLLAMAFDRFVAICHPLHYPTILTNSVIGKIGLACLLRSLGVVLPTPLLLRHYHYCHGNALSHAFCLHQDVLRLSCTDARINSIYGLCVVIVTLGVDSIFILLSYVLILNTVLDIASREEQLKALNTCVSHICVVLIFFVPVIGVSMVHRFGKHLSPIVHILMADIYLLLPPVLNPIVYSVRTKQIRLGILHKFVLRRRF
Outline: as §1

[11] = system: T9, O51T1
T9 sequence (whole entry): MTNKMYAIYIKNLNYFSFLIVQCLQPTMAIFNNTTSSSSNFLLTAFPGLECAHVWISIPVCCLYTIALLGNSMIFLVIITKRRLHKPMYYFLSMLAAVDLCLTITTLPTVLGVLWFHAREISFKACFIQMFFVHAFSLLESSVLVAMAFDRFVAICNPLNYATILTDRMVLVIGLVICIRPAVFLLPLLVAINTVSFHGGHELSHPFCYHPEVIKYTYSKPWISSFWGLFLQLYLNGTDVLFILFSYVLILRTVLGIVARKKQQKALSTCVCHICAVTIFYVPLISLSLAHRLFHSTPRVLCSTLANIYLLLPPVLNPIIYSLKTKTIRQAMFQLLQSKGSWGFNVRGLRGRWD
Outline: as §1

[12] = system: T10, O51V1 L36F N51T G96W
T10 sequence (whole entry): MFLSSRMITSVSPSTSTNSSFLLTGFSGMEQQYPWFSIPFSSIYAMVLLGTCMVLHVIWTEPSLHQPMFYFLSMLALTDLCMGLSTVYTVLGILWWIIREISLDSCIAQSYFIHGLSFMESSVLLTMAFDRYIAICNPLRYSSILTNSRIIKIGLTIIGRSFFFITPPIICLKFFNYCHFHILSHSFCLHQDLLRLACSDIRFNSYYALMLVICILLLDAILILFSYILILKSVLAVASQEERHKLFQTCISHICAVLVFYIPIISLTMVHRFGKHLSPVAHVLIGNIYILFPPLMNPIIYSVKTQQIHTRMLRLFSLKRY
Outline: as §1

[13] = system: T11, O52A1
T11 sequence (whole entry): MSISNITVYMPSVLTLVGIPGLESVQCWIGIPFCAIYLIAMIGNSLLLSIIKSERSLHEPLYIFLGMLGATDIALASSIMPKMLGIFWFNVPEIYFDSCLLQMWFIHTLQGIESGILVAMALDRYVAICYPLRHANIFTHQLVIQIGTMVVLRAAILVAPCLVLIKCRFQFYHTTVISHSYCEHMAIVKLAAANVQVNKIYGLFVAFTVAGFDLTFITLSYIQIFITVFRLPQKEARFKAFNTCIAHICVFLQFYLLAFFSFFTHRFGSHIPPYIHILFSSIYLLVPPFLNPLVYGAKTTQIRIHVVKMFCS
Outline: as §1

[14] = system: T12, O52B6 V288I
T12 sequence (whole entry): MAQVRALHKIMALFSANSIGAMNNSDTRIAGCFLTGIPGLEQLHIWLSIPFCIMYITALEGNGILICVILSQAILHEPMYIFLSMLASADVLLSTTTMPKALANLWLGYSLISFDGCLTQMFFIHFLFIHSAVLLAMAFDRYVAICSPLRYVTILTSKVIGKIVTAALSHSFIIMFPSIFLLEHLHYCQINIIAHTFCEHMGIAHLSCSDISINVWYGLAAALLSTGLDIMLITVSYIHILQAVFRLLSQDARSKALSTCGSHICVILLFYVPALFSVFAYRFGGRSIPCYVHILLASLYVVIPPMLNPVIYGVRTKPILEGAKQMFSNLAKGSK
Outline: as §1

[15] = system: O52E2 R264C
Chain of O52E2 R264C (as listed by the source, stated change not applied): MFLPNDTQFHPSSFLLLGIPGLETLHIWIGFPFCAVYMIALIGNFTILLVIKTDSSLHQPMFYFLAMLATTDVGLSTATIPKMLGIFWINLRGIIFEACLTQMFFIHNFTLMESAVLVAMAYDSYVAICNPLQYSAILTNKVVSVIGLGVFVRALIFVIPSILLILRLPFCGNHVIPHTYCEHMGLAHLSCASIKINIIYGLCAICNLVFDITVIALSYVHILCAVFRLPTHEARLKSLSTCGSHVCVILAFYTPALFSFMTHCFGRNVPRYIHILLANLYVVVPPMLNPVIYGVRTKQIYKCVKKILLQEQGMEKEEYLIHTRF
Outline: as §1

[16] = system: O52E4
Chain of O52E4 (as listed by the source): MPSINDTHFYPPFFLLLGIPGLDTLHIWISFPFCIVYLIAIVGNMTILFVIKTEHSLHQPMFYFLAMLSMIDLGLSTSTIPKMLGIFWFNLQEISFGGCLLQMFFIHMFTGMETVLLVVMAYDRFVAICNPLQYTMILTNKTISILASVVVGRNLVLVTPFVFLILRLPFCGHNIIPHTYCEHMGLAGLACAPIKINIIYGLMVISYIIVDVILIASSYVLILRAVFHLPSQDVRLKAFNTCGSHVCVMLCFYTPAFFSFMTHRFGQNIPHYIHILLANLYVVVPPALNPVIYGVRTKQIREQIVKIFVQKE
Outline: as §1

[17] = system: O52E5
Chain of O52E5 (as listed by the source): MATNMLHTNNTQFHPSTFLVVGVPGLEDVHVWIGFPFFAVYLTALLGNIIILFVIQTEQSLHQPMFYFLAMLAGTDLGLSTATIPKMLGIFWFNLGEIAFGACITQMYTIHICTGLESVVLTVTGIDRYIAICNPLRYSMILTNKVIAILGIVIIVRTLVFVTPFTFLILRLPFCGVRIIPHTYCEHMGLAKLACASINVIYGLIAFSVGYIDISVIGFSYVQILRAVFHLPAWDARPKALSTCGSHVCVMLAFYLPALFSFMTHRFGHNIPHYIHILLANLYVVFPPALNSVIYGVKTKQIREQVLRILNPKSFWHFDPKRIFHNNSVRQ
Outline: as §1

[18] = system: T13, O52H1 A89T H130R C242R
T13 sequence (whole entry): T1 sequence (whole entry) with A89T, H130R, C242R
Outline: as §1

[19] = system: T14, O52H1 H130R C242R
T14 sequence (whole entry): T1 sequence (whole entry) with H130R, C242R
Outline: as §1

[20] = system: T15, O52I2 I74L
T15 sequence (whole entry): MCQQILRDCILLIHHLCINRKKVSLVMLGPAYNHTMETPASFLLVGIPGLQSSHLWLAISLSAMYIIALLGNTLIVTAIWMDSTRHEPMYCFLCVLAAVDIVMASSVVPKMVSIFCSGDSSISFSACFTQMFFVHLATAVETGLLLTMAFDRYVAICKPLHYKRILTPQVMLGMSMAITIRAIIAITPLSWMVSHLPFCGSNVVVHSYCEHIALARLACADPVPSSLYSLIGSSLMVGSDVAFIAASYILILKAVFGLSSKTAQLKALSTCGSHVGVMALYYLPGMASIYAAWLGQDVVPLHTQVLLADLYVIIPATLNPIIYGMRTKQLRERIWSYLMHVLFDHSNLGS
Outline: as §1

Measured: odorant receptor agonist call;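 also: active if original authors judged signal statistically different from baseline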

Chain of O52E8 (as listed by the source): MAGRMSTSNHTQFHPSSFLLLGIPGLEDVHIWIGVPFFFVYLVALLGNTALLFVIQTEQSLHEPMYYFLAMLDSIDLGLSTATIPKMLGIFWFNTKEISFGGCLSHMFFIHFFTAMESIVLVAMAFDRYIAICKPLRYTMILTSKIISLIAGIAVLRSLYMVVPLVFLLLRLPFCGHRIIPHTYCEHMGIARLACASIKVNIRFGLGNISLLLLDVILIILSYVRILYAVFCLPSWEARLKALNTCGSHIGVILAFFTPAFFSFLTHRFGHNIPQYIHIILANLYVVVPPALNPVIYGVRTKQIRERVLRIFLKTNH

CCC(S)C(C)CO (stereo not drawn)
inactive: [1] | [2]

CCCC(C)=CC(=O)O
inactive: [3]

CC1=C(O)C(=O)C(C)O1 (stereo not drawn)
not listed: [3]
inactive: all other assays above

CC1=C(O)C(=O)OC1C (stereo not drawn)
not listed: [3]
inactive: all other assays above

CC(=O)c1c(C)c([N+](=O)[O-])c(C(C)(C)C)c([N+](=O)[O-])c1C
inactive: [1] | [2]

CC1CCCCCCCCCCCCC(=O)C1 (stereo not drawn)
inactive: [1] | [2]

CCCCCC1CCCC(=O)O1 (stereo not drawn)
inactive: [1] | [2]

Cc1cnc(C)c(C)n1
not listed: [3]
inactive: all other assays above

C=C(C)C1CCC(C)C(=O)C1 (stereo not drawn)
inactive: [4] | [5]

CCC1OC(C)=C(O)C1=O (stereo not drawn)
not listed: [3]
inactive: all other assays above

CCCCCC(S)C(C)CO (stereo not drawn)
inactive: [1] | [2]

CC(CO)CS (stereo not drawn)
inactive: [1] | [2]

CC1=NC(C)C(C)S1 (stereo not drawn)
not listed: [3]
inactive: all other assays above

CCCCC(S)C(C)CO (stereo not drawn)
inactive: [1] | [2]

CCCCCC(=O)C(C)C(C)=O (stereo not drawn)
inactive: [1] | [2]

CCC1OC(=O)C(O)=C1C (stereo not drawn)
not listed: [3]
inactive: all other assays above

CCCC(S)CCOC(C)=O (stereo not drawn)
not listed: [3]
inactive: all other assays above

CCCCCCC=CCCC=O
not listed: [3] | [5] | [11] | [17]
inactive: all other assays above
